Structures are written as SMILES. A number with no mark means an inactive call. Results filed as inconclusive are left out. Calls of active or inactive are those of the source.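 How the source made its calls, unless noted: active means growth inhibition above 25% in both replicates, a cutoff set 3 SD above the mean; inconclusive means above 25% in only one replicate; inactive means the rest.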

Broadly, the viability is a read-out of living cells in per cent, often relative to untreated cells. The term inhibition denotes the change of the read-out against control, counted positive when it falls.

Experiment [1] can be described thus: S. cerevisiae growth inhibition in permissive medium (OD615), pilot counter-assay for S. cerevisiae lifespan shortening project, permissive growth control (AID 705). As to conditions: OD615, 24 h, at 10 µM, stronger effect = higher value. The method, boiled down:
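Test system: Saccharomyces cerevisiae strain carrying genetically modified DeaD replicative-lifespan system; buffer or medium: SC raffinose/galactose permissive medium; dosing: one dose 10 µM, DMSO 0.25% final; times: 24 h exposure, 30 °C; measured by: OD at 615 nm; read-out basis: growth inhibition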

Experiment [2] in a line: doxorubicin toxicity protection in MRP-1 cells – H69AR cells, CellTiter-Glo, duplicate, MRP-1 activator project, pilot screen (AID 807;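 active means viability increase at or above a cutoff of the median across tested compounds plus 3 SD, cut at about 8.5% in these data, passing the limit was not always enough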;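 further: compound pretreatment 18-22 h then 72 h combined with doxorubicin; 0% = doxorubicin alone and 100% = vehicle without doxorubicin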). The note with it: H69AR viability with doxorubicin, CellTiter-Glo luminescence; at 10 µM; stronger effect = higher value.
Experiment [3] can be described thus: viability of HCT116 without oncogenic beta-catenin – human colon tumor cells, pilot screen (AID 823;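 active means cell viability at or below a set limit in both duplicate runs, the limit being the all-compound median minus 4 SD, cut at about 23% in these data, passing the limit was not always enough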;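 further: 0% = wells killed by 20 µM Hyamine and 100% = untreated DMSO cell wells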). The note with it: HCT116 beta-catenin knockout viability, CellTiter-Glo, 60 h; at 10 µM; stronger effect = lower value.
Experiment [4] can be described thus: viability of PTEN-null HCT116 cells – cell-based, HCT116 clonal line, CellTiter-Glo, pilot screen (AID 824;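 active means viability at or below 27.92% in each of two runs, the all-compound median minus 4 SD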;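 further: 0% = 20 µM Hyamine control and 100% = vehicle cell control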). As to conditions: HCT116 PTEN-deleted viability, 60 h, at 10 µM, stronger effect = lower value. (In ATP-based viability assays light output follows the ATP content of the culture.)
Experiment [5] is described as follows: RAM pathway blockade in budding yeast – dse1pr::URA3 reporter, 5-FOA selection, pilot screen (AID 869;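 active means inhibition over a set limit, the all-compound mean plus 3 SD, in both replicate runs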;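 further: 0% = DMSO wells with no growth and 100% = 10 µM 1-NA-PP1 with full growth; RAM network block rescues cells from 5-FOA so hits raise OD615 growth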). As to conditions: S. cerevisiae dse1pr::URA3 5-FOA growth, OD615, 2 d; at 10 µM; stronger effect = higher value; strain carries analog-sensitive mutant Cbk1 kinase.
Experiment [6] is described as follows: RAM signaling pathway blockade in yeast – S. cerevisiae, Pdr1DBD-CYC8 efflux-inhibited sensitized strain, primary screen (AID 1298;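 active means RAM network inhibition above 8.4% in each of two replicates, 3 SD over the compound average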;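 further: 0% = DMSO untreated cells without growth and 100% = 10 µM 1-NA-PP1 full growth; higher means more yeast growth rescued from 5-FOA killing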). As to conditions: S. cerevisiae cbk1-as DSE1-URA3 strain, 5-FOA growth OD615, 2 d; at 50 µM; stronger effect = higher value.
Experiment [7] is described as follows: S. cerevisiae growth inhibition in restrictive medium, OD615, pilot screen, restrictive growth control, yeast lifespan reduction project (AID 706;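 active means growth inhibition above a set limit, 3 SD over mean compound inhibition, in both replicates, cut at about 43% in these data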;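 further: modified DeaD lifespan yeast strain shifted to restrictive glucose medium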). As to conditions: OD615, 48 h, at 10 µM, stronger effect = higher value. The method, boiled down: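 material = engineered S. cerevisiae DeaD strain | buffer or medium = glucose-based CSMM-D restrictive medium | dosing = one concentration, 10 µM final, 0.25% DMSO | schedule = 4 h pre-growth plus 48 h compound exposure, 30 °C | detection = OD615 absorbance reading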

Take `COc1ccc(S(=O)(=O)N2CCN(c3ccc4nnc(-c5ccc(F)cc5)n4n3)CC2)cc1`: in experiment [1], the growth inhibition was 16.1%. Besides, the viability increase in experiment [2] is -6.07%. Besides, the figures for the viability in experiment [3] and in experiment [4] were 46.4% and 38.6%, respectively. For the same molecule, in experiment [5], the inhibition was 1.78%. Besides, in experiment [6], the RAM network inhibition was 1.48%.
Consider `Cn1c(=O)[nH]c(=O)c2c1nc(SCC(=O)Nc1ccccc1)n2Cc1ccccc1`, for which the growth inhibition was -4.58% in experiment [1] and 0.385% in experiment [7]. Also, the viability in experiment [3] was 92%; in experiment [4], 94.6%. For the same molecule, in experiment [5], the inhibition was 0.935%. For the same molecule, the RAM network inhibition in experiment [6] is 2.08%.
Take `CCc1ccc(C2CC(c3ccccc3C)n3nc(N)nc3N2)cc1` (stereo not drawn): the growth inhibition in experiment [1] was 7.95%; in experiment [7], -3.1%. In addition, the viability in experiment [3] was 87.5%; in experiment [4], 79.6%. Also, the inhibition in experiment [5] is 0.19%. In addition, the RAM network inhibition in experiment [6] was 6.27%.
Take `CC(=O)C(Sc1ccc2nnc(-c3ccc(C)cc3)n2n1)C(C)=O`: in experiment [1], the growth inhibition is 1.31%. For the same molecule, the viability increase in experiment [2] is -4.69%. The viability in experiment [3] is 101%; in experiment [4] it was 95.3%. Moreover, the inhibition in experiment [5] was 2.04%. In addition, the RAM network inhibition in experiment [6] was 6.06%.
`Oc1c(CN2CCc3ccccc3C2)cc(Cl)c2cccnc12`: the growth inhibition in experiment [1] was 5.68%. Moreover, in experiment [2], the viability increase was -9.01%. Besides, the viability is 1.27% (active) in experiment [3] and 0.66% (active) in experiment [4]. Further, the inhibition in experiment [5] is -1.5%. Also, in experiment [6], the RAM network inhibition is -2.41%.
As to `Cc1onc(-c2ccccc2)c1C(=O)Nc1nnc(N(C)Cc2ccccc2)s1`, the growth inhibition in experiment [1] is -12.4%; in experiment [7] it was -20.5%. For the same molecule, the viability was 89.8% in experiment [3] and 88.8% in experiment [4]. Moreover, the inhibition in experiment [5] is 1.02%. Moreover, the RAM network inhibition in experiment [6] is 9.12%.
With `CC(NC(=O)CN1CCN(Cc2ccc(Cl)cc2)C1=O)c1ccc2c(c1)OCCO2` (stereo not drawn), the values for the growth inhibition in experiment [1] and in experiment [7] were 2.64% and -21.2%, respectively. In addition, the figures for the viability in experiment [3] and in experiment [4] were 84.1% and 86.3%, respectively. Moreover, the inhibition in experiment [5] was -0.3%. Further, the RAM network inhibition in experiment [6] was 0.27%.
Consider `CCc1nnc(NC(=O)c2ccc(S(=O)(=O)N(CC)CC)cc2)s1`, for which the figures for the growth inhibition in experiment [1] and in experiment [7] were -7.41% and -3.27%, respectively. Moreover, the values for the viability in experiment [3] and in experiment [4] were 104% and 90.9%, respectively. The inhibition in experiment [5] was 1.52%. Besides, the RAM network inhibition in experiment [6] is -0.37%.
Turning to `CCCCc1ccc(-c2nc(-c3ccncc3)no2)cc1`, the growth inhibition is -16.1% in experiment [1] and -3.25% in experiment [7]. The viability in experiment [3] was 65.8%; in experiment [4] it was 75.9%. Moreover, in experiment [5], the inhibition is 3.17%. In addition, in experiment [6], the RAM network inhibition is 3.23%.
Turning to `COc1cc(C(c2sc3ncnn3c2O)N2CCN(c3ccccc3F)CC2)cc(OC)c1OC` (stereo not drawn), the growth inhibition in experiment [1] is 1.67%; in experiment [7] it was -0.84%. Further, the values for the viability in experiment [3] and in experiment [4] were 103% and 105%, respectively. The inhibition in experiment [5] was 2.5%. Moreover, in experiment [6], the RAM network inhibition was 5.34%.
`O=C(CSCc1ccc(Cl)cc1)NCC1CCCO1` (stereo not drawn): the growth inhibition in experiment [1] is -7.79%; in experiment [7], -2.08%. The viability is 102% in experiment [3] and 101% in experiment [4]. Besides, in experiment [5], the inhibition is 1.34%. The RAM network inhibition in experiment [6] is 3.99%.
Turning to `CCOC(=O)/C=C1\SCC(=O)N1CCOc1cccc(Br)c1`, the values for the growth inhibition in experiment [1] and in experiment [7] were -18.6% and -29.1%, respectively. Further, the figures for the viability in experiment [3] and in experiment [4] were 85.5% and 80.4%, respectively. For the same molecule, the inhibition in experiment [5] was 2.75%. In experiment [6], the RAM network inhibition was 3.37%.
For the molecule `O=C1C=C(O)CC(c2ccc(Cl)cc2)C1` (stereo not drawn), the growth inhibition is -2.77% in experiment [1] and 0.79% in experiment [7]. For the same molecule, the viability in experiment [4] is 103%. In experiment [5], the inhibition is -0.37%. Besides, the RAM network inhibition in experiment [6] was 8.23%.
For the molecule `Cc1cccc(C2CC(c3ccccc3)Nc3ncnn32)c1` (stereo not drawn), the values for the growth inhibition in experiment [1] and in experiment [7] were 3.16% and 13.8%, respectively. Besides, the viability was 91.9% in experiment [3] and 93.8% in experiment [4]. Further, the inhibition in experiment [5] is 1.7%. In addition, in experiment [6], the RAM network inhibition is 0.37%.
As to `Cc1ccc(/C=c2/sc3nnc(-c4ccccc4Cl)n3c2=O)o1`, in experiment [1], the growth inhibition is -7.07%. Further, the viability increase in experiment [2] is -5%. Further, the viability in experiment [3] was 90.9%; in experiment [4], 93%. The inhibition in experiment [5] is 0.785%. The RAM network inhibition in experiment [6] was 3.46%.
On to `O=C(Cn1c(=O)oc2cc(S(=O)(=O)N3CCCC3)ccc21)NCc1ccccn1`, for which the growth inhibition in experiment [1] is 8.21%; in experiment [7], 0.96%. The viability in experiment [3] is 107%; in experiment [4] it was 104%. For the same molecule, in experiment [5], the inhibition was 1.01%. Also, in experiment [6], the RAM network inhibition was -0.87%.
With `O=C1Cc2ccccc2C(=O)N1CCc1ccccc1`, the growth inhibition is 12.3% in experiment [1] and 66% (active) in experiment [7]. The viability is 97.2% in experiment [3] and 92.8% in experiment [4]. Further, in experiment [5], the inhibition is 1.75%. In experiment [6], the RAM network inhibition is 2.61%.
As for `Cc1noc(/C=C/N(C)C)c1S(=O)(=O)N1CCCC(C(=O)Nc2ccc3c(c2)OCO3)C1` (stereo not drawn), the figures for the growth inhibition in experiment [1] and in experiment [7] were -1.3% and -0.88%, respectively. For the same molecule, the viability was 89.1% in experiment [3] and 89.7% in experiment [4]. In addition, in experiment [5], the inhibition is 2.2%. Also, the RAM network inhibition in experiment [6] was 7.17%.
As for `COc1ccccc1C(=O)Nc1cc(-c2nn3c(C)nnc3s2)ccc1C`, in experiment [1], the growth inhibition was 12.8%. Besides, the viability increase in experiment [2] was -3.73%. Further, the viability in experiment [3] is 114%; in experiment [4], 97.8%. Further, the inhibition in experiment [5] is 1.22%. Also, the RAM network inhibition in experiment [6] is 4.87%.
